Data set [1] has as its system HiBiT F3 in ARPE-19 cells. Nature of the data set: non-HTS extracellular/intracellular HiBiT F3 assay. The conditions noted are these: for HiBiT F3 secretion (extracellular) / intracellular HiBiT F3 levels: dose-responsive, ARPE-19. The format is cell-based, human. Summed up:
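HiBiT F3 ARPE-19 cells were plated at 200,000 cells/mL, and test compound in medium was added the next day. Treatment lasted 72 h or 1 week, with medium and compound renewed after 96 h for 1-week wells. For intracellular signal, cells were washed in HBSS and lysed 5 min with shaking in lytic buffer containing LgBiT (1:100) and substrate (1:50). Luminescence was read on 40 μL of lysate.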

A further data set concerns HiBiT F3 ARPE-19 cells. Briefly: Cell Titer Glo 2.0 viability counter screen. It counts as cell-based, human. To be noted: 1.66 and 5 μM, 48 h.
Data set [2] deals with HiBiT F3 ARPE-19 cells (fibulin-3 production). Briefly: HTS whole-well HiBiT F3 assay. The format is cell-based, human. To be noted: 0.2 nM – 50 μM, 24 h. In outline:
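Genome-edited heterogeneous ARPE-19 cells (2xFLAG-VS-HiBiT inserted after Ser16 of F3) were seeded at ~5,000 cells/well in 384-well plates and grown 24 h at 37°C. Medium was exchanged, and test compound in 0.1% DMSO was applied for 24 h. Plates were cooled 20 min at RT, then received a lytic buffer master mix with LgBiT (1:100) and lytic substrate (1:50). After 5 min shaking, whole-well luminescence was read.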

Data set [3] deals with HiBiT F5 in ARPE-19 cells. Briefly: HiBiT fibulin-5. It counts as cell-based, human.
For data set [4] the following is noted: preclinical neurological disorder studies; ref [61]; cited from earlier work.
Data set [5] concerns BLamD in R345W+/+ knockin mice. Nature of the data set: basal laminar deposit. It counts as in vivo, mouse. The conditions noted are these: treated mice (30/720 FOV), 25 mg/kg i.p., 1 mo; untreated 14.205%.
The subject of data set [6] is secreted proteome of HiBiT ARPE-19 cells. Nature of the data set: secreted proteome visualization and mass spectrometry. It counts as cell-based, human.
In data set [7] the test system is transcriptome of HiBiT F3 ARPE-19 cells. Nature of the data set: bulk RNAseq. It counts as cell-based, human. The conditions noted are these: 1 μM, 1 week. Summed up:
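The next day, 1 μM test compound or DMSO (1:1000) was added, with a media change at 96 h. Total RNA was extracted 7 days after treatment start and stored at −80°C. PCR-amplified libraries were bead-purified and quality-checked on a Bioanalyzer before sequencing.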

Data set [8] is described as follows: CHIR PK experiment with LC-MS/MS. It counts as in vivo, mouse. Summed up: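 C57BL/6J mice (three per time point, at least one male and one female) received 25 mg/kg i.p. of test compound. It was given as 5 mg/mL in 2% DMSO/5.7% Captisol in PBS. Tissues were collected at 0, 30, 180, 360, 960 and 1440 min under isoflurane, and retina and liver were homogenized in PBS. […] Eye level was estimated from a vitreous volume of ~4.4 μL.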

Data set [9] relates to HiBiT WT F3 and HiBiT R345W F3 ARPE-19 cells. Nature of the data set: extracellular HiBiT assay on transwells, WT and R345W F3. The format is cell-based, human. The conditions noted are these: 1 μM, 1 week, serum-free. Summed up: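 Cells carried HiBiT-tagged WT or R345W F3 in ARPE-19, with R345W made by knock-in in clonal cells. They were seeded on polyester transwells (~100,000/well for 12-well, ~30,000/well for 24-well) and switched to serum-free medium the next day, with changes every 3–4 days. After 1 week, cells were treated 1 week with 1 μM test compound or 0.1% DMSO in serum-free medium. Apical and basal media were then assayed for extracellular HiBiT luminescence.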

Another data set concerns ARPE-19 cells. Nature of the data set: lactate dehydrogenase. It counts as cell-based, human. Summed up:
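Test compound was applied to ARPE-19 cells for 72 h or 1 week. Media were spun at 1,000 RPM for 5 min. In technical triplicate, 50 μL of cleared medium was mixed with an equal volume of LDH reaction buffer for 30 min at 37°C. DMSO-treated medium served as control, and lysis buffer-treated cells served as positive control.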

Data set [10] relates to TCF-dependent Wnt signaling in HiBiT F3 ARPE-19 cells. Nature of the data set: 7xTCF reporter. To be noted: 1 μM, one week, 7TFP cells. It counts as cell-based, human.
The test system of the next data set is MMP2. Nature of the data set: MMP2 zymography. It counts as cell-based, human. The conditions noted are these: 1 μM, 1 week, HiBiT WT F3 and R345W F3 cells. In outline:
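HiBiT WT or R345W F3 ARPE-19 cells were grown on polyester transwells in serum-free medium for 1 week, then treated 1 week with 1 μM test compound or 0.1% DMSO. Apical and basal media went in non-reducing SDS buffer onto 10% gelatin gels (140 V, 90 min). Gels were renatured 30 min at RT, developed 30 min at RT, then overnight at 37°C in fresh developing buffer. Coomassie R-250 staining and densitometry followed.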

In data set [11] the test system is HiBiT mouse F3 in NIH-3T3 cells. Briefly: HiBiT F3 assay in NIH-3T3 fibroblasts. The conditions noted are these: NIH-3T3 mouse cells, 72 h. It counts as cell-based.
Data set [12] deals with HiBiT F3 in primary human dermal fibroblasts. Nature of the data set: HiBiT F3 assay in primary dermal fibroblasts. The format is cell-based. The conditions noted are these: 72 h, dose-responsive.
[13] abbreviates: both, C57BL/6J, mouse, eye, ip, 25 mg/kg.
Setting [14] is: both, C57BL/6J, mouse, liver, ip, 25 mg/kg.
The mark [15] stands for this setting: both, C57BL/6J, mouse, plasma, ip, 25 mg/kg.
Where [16] appears, read: both, C57BL/6J, mouse, retina, ip, 25 mg/kg.

6-bromoindirubin-3-oxime [BIO]: in data set [1] (72 h), the “HiBiT F3 secretion (extracellular)” value is “significantly reduced” and the “intracellular HiBiT F3 levels” value was “significantly reduced”.

Take `CN1CCN(S(=O)(=O)c2ccc(-c3cnc(N)c(C(=O)Nc4cccnc4)n3)cc2)CC1` [AZD2858]: the cytotoxicity profile entry in the data set on HiBiT F3 ARPE-19 cells is “favorable cytotoxicity profiles”. Moreover, the “dose-response confirmation of HiBiT F3 reduction” value in data set [2] is listed as “demonstrated dose-responsiveness”.

Turning to `Cc1c[nH]c(-c2cnc(NCCNc3ccc(C#N)cn3)nc2-c2ccc(Cl)cc2Cl)n1` [CHIR99021], in data set [3] (72 h, all concentrations used), the “secreted F5” value is on record as “dose-responsive reduction”. Besides, the F5 secretion result in data set [3] (week-long treatment, only at 1 and 10 μM) is “significantly reduced”. Also, the blood-brain barrier crossing entry in [4] was “can cross the blood-brain barrier”. For the same molecule, the “FOVs containing deposits (BLamDs)” value in data set [5] was found to be 4.167%. The “total protein secretion (SDS-PAGE of concentrated media)” value in data set [6] (10 μM) is listed as “clear increase”. For the same molecule, the “banding pattern or intensity of secreted protein” value in data set [6] (0.1 or 1 μM) is recorded as “relatively little detectable change”. In addition, the “reduction of F3 secretion” value in data set [1] (1 μM, one week) was 49.9 ± 7.0%. The “reduction of HiBiT F3 secretion” value in data set [1] (10 μM, 72 h) is on record as “up to 76%”. In data set [1] (72 h), the “HiBiT F3 secretion (extracellular)” value is “significantly reduced” and the “intracellular HiBiT F3 levels” value was “significantly reduced”. Moreover, in [7], the “PEDF (SERPINF1) in proteomics and RNAseq datasets” value is on record as “significantly upregulated”; the “transcripts of TYR and TYRP1” value is on record as “significantly upregulated”. Further, the “estimated peak concentration of CHIR in the eye” value in data set [8] (after 30 min, 25 mg/kg i.p., based on vitreous volume ~4.4 μL) is given as ~ 1.3 μM. Further, in data set [8] (setting [13]), the concentration at 3 h was ~1100 nM, the concentration at 6 h came out at 364 nM and the concentration at 24 h worked out at 151 nM. For the same molecule, in data set [8] (setting [14]), the Cmax was 33300 ng/g, the Tmax is 0.5 h, the concentration at 30 min is 33300 ng/g and the concentration at 180 min came to 4680 ng/g. In data set [8] (setting [14]), this molecule came in with a concentration at 360 min of 1160 ng/g, a concentration at 960 min of 6.1 ng/g, a concentration at 1440 min of 5.2 ng/g and a half-life of 2 h. For the same molecule, the MRT in data set [8] (both, C57BL/6J, mouse, liver, ip, 25 mg/kg, MRT, 25 mpk IP) was 1.57 h. In [8] (setting [15]), the AUC(0-t) is 15500 ng·h/mL, the CL/F was 27 mL/min/kg, the Cmax turned out to be 9250 ng/mL and the Tmax was 0.5 h. In data set [8] (setting [15]), this molecule returned a concentration at 30 min of 9250 ng/mL, a concentration at 180 min of 490 ng/mL, a concentration at 360 min of 41 ng/mL and a concentration at 960 min of 0.3 ng/mL. In [8] (setting [15]), the concentration at 1440 min came out at 0.4 ng/mL and the half-life came out at 1.97 h. The MRT in data set [8] (both, C57BL/6J, mouse, plasma, ip, 25 mg/kg, MRT, 25 mpk IP) was 0.817 h. Further, in [8] (setting [16]), the concentration peaked (Cmax) at 527 ng/g, the Tmax is 0.5 h, the concentration at 30 min was found to be 527 ng/g and the concentration at 180 min was found to be 434 ng/g. In data set [8] (setting [16]), this molecule registered a concentration at 360 min of 148 ng/g, a concentration at 960 min of 41 ng/g, a concentration at 1440 min of 61 ng/g and a half-life of 6.75 h. The same molecule had a mean residence time (MRT) in data set [8] (both, C57BL/6J, mouse, retina, ip, 25 mg/kg, MRT, 25 mpk IP) of 6.05 h. In addition, the AUClast in data set [8] (liver, 25 mpk IP, mouse) is 4,231,688 ± 272,680 min*ng/g. The same molecule returned a Vz_F in data set [8] (plasma, 25 mpk IP, mouse) of 4.586 L/kg. Moreover, the AUClast in data set [8] (retina, 25 mpk IP, mouse) is on record as 213,348 ± 17,725 min*ng/g. Also, the MRT in [8] (retina, 25 mpk IP, mouse, 25 mg/kg) was determined as 6.03 h. Further, the “apically and basally secreted HiBiT WT F3 and HiBiT R345W F3” value in [9] is recorded as “significantly reduced”. Moreover, the “toxicity by LDH release” value with ARPE-19 cells (72 h) is “non-toxic”. For the same molecule, in the data set with ARPE-19 cells (prolonged low level, one week), the “cell death by LDH release” value is on record as “does not increase cell death”. Besides, the “TCF activation (FLuc)” value in [10] is given as “without triggering TCF activation”. For the same molecule, in the data set on MMP2, the “reduction of MMP2 levels in apical media” value is 16-17% and the “reduction of MMP2 levels in basal media” value is reported as 29-31%. Moreover, the F3 production result in data set [11] was “reduced F3 production”. Also, in data set [12], the “intracellular HiBiT F3” value is on record as “significantly reduced” and the “secreted HiBiT F3” value is listed as “significantly reduced”.

For the molecule `Cc1cnc(-c2cnc(NCCNc3ccc(C#N)cn3)nc2-c2ccc(Cl)cc2Cl)[nH]1.Cl.Cl.Cl` [CHIR trihydrochloride], the Tmax in data set [8] (liver, 25 mpk IP, mouse) worked out at 0.5 h; in data set [8] (plasma, 25 mpk IP, mouse), 0.5 h; in data set [8] (retina, 25 mpk IP, mouse), 0.5 h.

As to `[Cl-].[Li+]` [LiCl, lithium chloride], in [1] (72 h), the “HiBiT F3 secretion (extracellular)” value is “significantly reduced” and the “intracellular HiBiT F3 levels” value is given as “significantly reduced”.

These data come from article PMC10760106 (bioRxiv, 2023).
